Measured values from ChEMBL document CHEMBL1151165, “Characterization of the preferred stereochemistry for the neuropharmacologic actions of antillatoxin” (J Nat Prod, 2004).

How the values were obtained:
[1] = Increase in cytoplasmic calcium influx in Sprague-Dawley rat CGN cells by FLIPR; assay type: cell-based
In short: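 Cytoplasmic Ca2+ in cerebellar granule cells was followed by fluo-3 fluorescence, with basal fluorescence (about 4000 units) subtracted. The response is the integrated fluorescence area under the curve, plotted against compound concentration.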

[2] = Cytotoxicity against mouse Neuro2a cells; assay type: cell-based, N2a; conditions: read-out: LD50 (the source's name)
[3] = Cytotoxicity in Sprague-Dawley rat CGN cells assessed as LDH release after 2 hrs; assay type: cell-based
In short: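 Rat cerebellar granule cells, 11-13 days in culture, exposed 2 h to the compound across a concentration range. LDH efflux into the culture medium was measured, and pEC50 was taken from concentration-response curves. Two separate experiments, each in triplicate, mean ± SEM.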

[4] = Increase in extracellular acidification rate in Sprague-Dawley rat CGN cells by cytosensor microphysiometer; assay type: cell-based
In short: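 Cerebellar granule neurons were cultured on porous polycarbonate membranes, and extracellular acidification rate was monitored by microphysiometry over a range of concentrations. Peak acidification rate is expressed as percent of basal proton efflux. Two separate experiments, each in duplicate, mean ± SEM.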

Carassius auratus = assay: Ichthyotoxicity against Carassius auratus; assay type: organism-based; conditions: in vivo
[5] = Increase in extracellular acidification rate in Sprague-Dawley rat CGN cells at 100 nM by cytosensor microphysiometer; assay type: cell-based; conditions: 0.1 µM
[6] = Cytotoxicity in Sprague-Dawley rat CGN cells assessed as LDH release at 100 nM after 2 hrs in presence of 1 uM tetrodotoxin; assay type: cell-based; conditions: 0.1 µM
[7] = Cytotoxicity in Sprague-Dawley rat CGN cells assessed as LDH release after 2 hrs in presence of 1 uM tetrodotoxin; assay type: cell-based

SMILES	Activity [1]	CC50 [2] [µM]	EC50 ([3]; read-out: EC50) [µM]	Activity [4] [µM]	Activity (Carassius auratus)	EC50 ([3]; read-out: pEC50 (converted)) [µM]	Activity [5] [%]	Activity [6]	Activity [7]
C=C1CC(=O)N[C@@H](C)C(=O)N(C)[C@@H](C(C)C)C(=O)NCC(=O)O[C@H](/C(C)=C/C(C)=C/C(C)(C)C)[C@H]1C	Dose-dependent effect and tde	10							
C=C1CC(=O)N[C@@H](C)C(=O)N(C)[C@@H](C(C)C)C(=O)NCC(=O)O[C@@H](/C(C)=C/C(C)=C/C(C)(C)C)[C@H]1C	Dose-dependent effect and tde	5							
C=C1CC(=O)N[C@@H](C)C(=O)N(C)[C@@H](C(C)C)C(=O)NCC(=O)O[C@H](/C(C)=C/C(C)=C/C(C)(C)C)[C@@H]1C	Dose-dependent effect and tde	10	8.1	5	Non-toxic				
C=C1CC(=O)N[C@@H](C)C(=O)N(C)[C@@H](C(C)C)C(=O)NCC(=O)O[C@@H](/C(C)=C/C(C)=C/C(C)(C)C)[C@@H]1C [ANTILLATOXIN]	Dose-dependent effect and tde	0.18	0.042	0.041	0.1 µM	0.0457	300	Non-toxic	Non-toxic
